pIC50: −log10 of the molar value. Blank lines part the entries; values can stand above or below the compound they belong to. Residues, ends and D or L forms follow the SMILES beside them. *: point of attachment. Cbz = O=C(OCc1ccccc1)*
Key:
[1] = target: T1, Proteasome Macropain subunit MB1 (Homo sapiens, UniProt P28074); assay: Inhibition of 20S proteosome beta 5 purified from human HCT116 cells using Suc-LLVY-AMC as substrate incubated for 30 to 120 mins by fluorimetry
T1 sequence (P28074 whole entry): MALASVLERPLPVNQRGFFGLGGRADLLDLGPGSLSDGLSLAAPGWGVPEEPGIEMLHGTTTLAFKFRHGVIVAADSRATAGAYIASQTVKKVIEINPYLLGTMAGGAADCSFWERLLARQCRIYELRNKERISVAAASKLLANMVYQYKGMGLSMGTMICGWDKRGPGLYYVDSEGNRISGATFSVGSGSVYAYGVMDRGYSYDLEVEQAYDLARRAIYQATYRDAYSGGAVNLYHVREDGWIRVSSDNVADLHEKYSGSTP
Method in brief: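 Semipurified proteasomes were pretreated with compound at 0.01–100 μM in activity buffer. Fluorogenic AMC substrates were used: Z-LLE-AMC for PGPH (β1), Boc-LRR-AMC for T-L (β2) and Suc-LLVY-AMC for ChT-L (β5). IC50 reported as mean ± SEM of three independent experiments.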

HCT-116 [2] = assay: Antiproliferative activity against human HCT116 cells assessed as reduction in cell viability incubated for 72 hrs by MTT assay; format: functional, cell-based; settings: HCT-116, 72 h
Method in brief: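 HCT116 human colorectal carcinoma cells exposed to compounds at 0.1–100 μM. IC50 for proliferation reported as mean ± SEM of three independent experiments.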

Homo sapiens [3] = species: Homo sapiens; assay: Selectivity index, ratio of IC50 of 20S proteosome beta 1 purified from human HCT116 cells to IC50 of 20S proteosome beta 2 purified from human HCT116 cells
Homo sapiens [4] = species: Homo sapiens; assay: Selectivity index, ratio of IC50 of 20S proteosome beta 5 purified from human HCT116 cells to IC50 of 20S proteosome beta 2 purified from human HCT116 cells
HCT-116 [5] = assay: Induction of apoptosis in human HCT116 cells assessed as viable cells at 1 uM incubated for 48 hrs by annexin-V FITC and propidium iodide staining based flow cytometry relative to control; format: functional; settings: HCT-116, 48 h, read-out: Activity
Method in brief: (§1)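 HCT116 tumour cells cultured 48 or 72 h with or without compound at 1 μM. Cells were stained with Annexin V and propidium iodide. Annexin V+/PI− was scored as early apoptotic and Annexin V+/PI+ as late apoptotic. Percentages of cells were read from dot plots, with three experiments run.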

HCT-116 [6] = assay: Induction of apoptosis in human HCT116 cells assessed as viable cells at 1 uM incubated for 72 hrs by annexin-V FITC and propidium iodide staining based flow cytometry relative to control; format: functional; settings: HCT-116, 72 h, read-out: Activity; method in brief: as §1
HCT-116 [7] = assay: Induction of apoptosis in human HCT116 cells assessed as late apoptotic cells at 1 uM incubated for 48 hrs by annexin-V FITC and propidium iodide staining based flow cytometry relative to control; format: functional; method in brief: as §1
HCT-116 [8] = assay: Induction of apoptosis in human HCT116 cells assessed as necrotic cells at 1 uM incubated for 48 hrs by annexin-V FITC and propidium iodide staining based flow cytometry relative to control; format: functional; method in brief: as §1
HCT-116 [9] = assay: Induction of apoptosis in human HCT116 cells assessed as early apoptotic cells at 1 uM incubated for 72 hrs by annexin-V FITC and propidium iodide staining based flow cytometry relative to control; format: functional; method in brief: as §1
HCT-116 [10] = assay: Induction of apoptosis in human HCT116 cells assessed as late apoptotic cells at 1 uM incubated for 72 hrs by annexin-V FITC and propidium iodide staining based flow cytometry relative to control; format: functional; method in brief: as §1
HCT-116 [11] = assay: Induction of apoptosis in human HCT116 cells assessed as necrotic cells at 1 uM incubated for 72 hrs by annexin-V FITC and propidium iodide staining based flow cytometry relative to control; format: functional; method in brief: as §1
HCT-116 [12] = assay: Induction of apoptosis in human HCT116 cells assessed as early apoptotic cells at 1 uM incubated for 48 hrs by annexin-V FITC and propidium iodide staining based flow cytometry relative to control; format: functional; method in brief: as §1
Homo sapiens [13] = species: Homo sapiens; assay: Selectivity ratio of IC50 of 20S proteosome beta 1 purified from human HCT116 cells to IC50 of 20S proteosome beta 5 purified from human HCT116 cells
Homo sapiens [14] = species: Homo sapiens; assay: Selectivity ratio of IC50 of 20S proteosome beta 2 purified from human HCT116 cells to IC50 of 20S proteosome beta 5 purified from human HCT116 cells

Structure (SMILES): CC(C)C[C@H](NC(=O)OCc1ccccc1)C(=O)N[C@@H](CC(C)C)C(=O)N[C@@H](CC(C)C)C(O)C(=O)N1CCc2ccccc2C1 (stereo not given in full)
pIC50 [1]: < 4.00

Structure (SMILES): CC(C)C[C@H](NC(=O)OCc1ccccc1)C(=O)N[C@@H](CC(C)C)C(=O)N[C@@H](CC(C)C)C(O)C(=O)NCc1ccc(F)cc1 (stereo not given in full)
pIC50 [1]: < 4.00

Structure (SMILES): CC(C)C[C@H](NC(=O)OCc1ccccc1)C(=O)N[C@@H](CC(C)C)C(=O)N[C@@H](CC(C)C)C(=O)C(=O)Nc1cccc2ccccc12
viability at 1 µM (HCT-116 [5]): 45.1%
viability at 1 µM (HCT-116 [6]): 27.1%
pIC50 (HCT-116 [2]): > 7.00
Activity (HCT-116 [7]): 29.5%
Activity (HCT-116 [8]): 2.77%
pIC50 [1]: 8.15
Activity (HCT-116 [9]): 11.3%
Activity (HCT-116 [10]): 59.4%
Activity (HCT-116 [11]): 2.29%
Activity (HCT-116 [12]): 22.6%
Ratio IC50 (Homo sapiens [13]): 8200
Ratio IC50 (Homo sapiens [14]): > 14200

Structure (SMILES): CC(C)C[C@H](NC(=O)OCc1ccccc1)C(=O)N[C@@H](CC(C)C)C(=O)N[C@@H](CC(C)C)C(=O)C(=O)N1CCc2ccccc2C1
pIC50 [1]: 6.11

Structure (SMILES): CC(C)CNC(=O)C(O)[C@H](CC(C)C)NC(=O)[C@H](CC(C)C)NC(=O)[C@H](CC(C)C)NC(=O)OCc1ccccc1 (stereo not given in full)
pIC50 [1]: < 4.00

Structure (SMILES): CC(C)C[C@H](NC(=O)OCc1ccccc1)C(=O)N[C@@H](CC(C)C)C(=O)N[C@@H](CC(C)C)C(O)C(=O)NCc1ccccc1 (stereo not given in full)
pIC50 [1]: 6.28

Structure (SMILES): CC(C)CNC(=O)C(=O)[C@H](CC(C)C)NC(=O)[C@H](CC(C)C)NC(=O)[C@H](CC(C)C)NC(=O)OCc1ccccc1
viability at 1 µM (HCT-116 [5]): 55.4%
viability at 1 µM (HCT-116 [6]): 48.8%
pIC50 (HCT-116 [2]): 6.09
Activity (HCT-116 [7]): 22.3%
Activity (HCT-116 [8]): 1.53%
pIC50 [1]: 7.92
Activity (HCT-116 [9]): 10.5%
Activity (HCT-116 [10]): 38.8%
Activity (HCT-116 [11]): 1.91%
Activity (HCT-116 [12]): 20.7%

Structure (SMILES): CC(C)C[C@H](NC(=O)OCc1ccccc1)C(=O)N[C@@H](CC(C)C)C(=O)N[C@@H](CC(C)C)C(O)C(=O)Nc1cccc2ccccc12 (stereo not given in full)
pIC50 [1]: 5.09

Structure (SMILES): CC(C)C[C@H](NC(=O)OCc1ccccc1)C(=O)N[C@@H](CC(C)C)C(=O)N[C@@H](CC(C)C)C(O)C(=O)N1CCOCC1 (stereo not given in full)
pIC50 [1]: < 4.00

Structure (SMILES): CC(C)C[C@@H](C=O)NC(=O)[C@H](CC(C)C)NC(=O)[C@H](CC(C)C)NC(=O)OCc1ccccc1 [MG-132] (Cbz-Leu-Leu-Leu-aldehyde)
pIC50 (HCT-116 [2]): 6.09

Structure (SMILES): CC(C)C[C@H](NC(=O)OCc1ccccc1)C(=O)N[C@@H](CC(C)C)C(=O)N[C@@H](CC(C)C)C(=O)C(=O)N1CCOCC1
pIC50 [1]: 6.32

Structure (SMILES): CC(C)C[C@H](NC(=O)OCc1ccccc1)C(=O)N[C@@H](CC(C)C)C(=O)N[C@@H](CC(C)C)C(=O)C(=O)NCc1ccc(F)cc1
pIC50 (HCT-116 [2]): 6.03
pIC50 [1]: 7.25

More lines, now with the values ahead:

pIC50 [1]: < 4.00
Structure (SMILES): CC(C)C[C@H](NC(=O)OCc1ccccc1)C(=O)N[C@@H](Cc1ccccc1)C(O)C(=O)NCc1ccccc1 (stereo not given in full)

pIC50 (HCT-116 [2]): < 4.00
pIC50 [1]: 4.91
Structure (SMILES): CC(C)C[C@H](NC(=O)OCc1ccccc1)C(=O)N[C@@H](Cc1ccc(O)cc1)C(=O)C(=O)NCc1ccccc1

pIC50 [1]: 4.09
Structure (SMILES): CC(C)C[C@H](NC(=O)OCc1ccccc1)C(=O)N[C@@H](C(C)C)C(O)C(=O)NCc1ccccc1 (stereo not given in full)

pIC50 [1]: 4.20
Ratio IC50 (Homo sapiens [3]): 7
Ratio IC50 (Homo sapiens [4]): 30
Structure (SMILES): CC(C)C[C@H](NC(=O)OCc1ccccc1)C(=O)N[C@H](C(=O)C(=O)NCc1ccccc1)C(C)C

pIC50 [1]: 4.30
Structure (SMILES): CC(C)C[C@H](NC(=O)OCc1ccccc1)C(=O)N[C@@H](CC(C)C)C(O)C(=O)NCc1ccccc1 (stereo not given in full)

pIC50 (HCT-116 [2]): 5.07
pIC50 [1]: 6.04
Structure (SMILES): CC(C)C[C@H](NC(=O)OCc1ccccc1)C(=O)N[C@@H](CC(C)C)C(=O)C(=O)NCc1ccccc1

pIC50 [1]: < 4.00
Structure (SMILES): CC(C)C[C@H](NC(=O)OCc1ccccc1)C(=O)N[C@@H](CC(N)=O)C(O)C(=O)NCc1ccccc1 (stereo not given in full)

pIC50 (HCT-116 [2]): 6.11
pIC50 [1]: 7.85
Structure (SMILES): CC(C)C[C@H](NC(=O)OCc1ccccc1)C(=O)N[C@@H](CC(C)C)C(=O)N[C@@H](CC(C)C)C(=O)C(=O)NCc1ccccc1

pIC50 [1]: < 4.00
Structure (SMILES): CC(C)C[C@H](NC(=O)OCc1ccccc1)C(=O)N[C@@H](CC(N)=O)C(=O)C(=O)NCc1ccccc1

pIC50 [1]: 4.29
Structure (SMILES): CC(C)C[C@H](NC(=O)OCc1ccccc1)C(=O)N[C@@H](Cc1ccccc1)C(=O)C(=O)NCc1ccccc1

pIC50 [1]: < 4.00
Structure (SMILES): CC(C)C[C@H](NC(=O)OCc1ccccc1)C(=O)N[C@@H](Cc1cccc2ccccc12)C(O)C(=O)NCc1ccccc1 (stereo not given in full)

pIC50 [1]: 4.15
Structure (SMILES): CC(C)C[C@H](NC(=O)OCc1ccccc1)C(=O)N[C@@H](Cc1ccc(O)cc1)C(O)C(=O)NCc1ccccc1 (stereo not given in full)
